Consider 24 compounds from ChEMBL document CHEMBL4339184, “Discovery of deshydroxy bicalutamide derivatives as androgen receptor antagonists” (Eur J Med Chem, 2019).

The structures appear in SMILES notation. Where only a bound is given, the exact number is not on record here.

In assay [1] the test system is LNCaP. In words: Antiproliferative activity against human LNCAP cells assessed as reduction in cell viability after 96 hrs by MTT assay. Format: functional, cell-based. A digest of the protocol: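 LNCaP cells in RPMI-1640 with 10% FCS, penicillin/streptomycin, 37°C, 5% CO2; seeded 4000 cells/well, adhered overnight. Medium replaced with fresh medium carrying nine half-log concentrations up to 100 μM (DMSO 1:100) or DMSO control, triplicate, 96 h. MTT, formazan dissolved in acidified isopropanol, A540; viability vs DMSO; absolute IC50 by non-linear regression, mean of three independent experiments.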
On the technique in general: Formazan colour is commonly taken as a measure of viable cells.

The subject of the next assay is PC-3. In words: Antiproliferative activity against human PC3 cells assessed as reduction in cell viability after 96 hrs by MTT assay. Type of assay: functional, cell-based. Particulars: PC-3, 96 h. A digest of the protocol:
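PC3 cells grown in DMEM with 10% FCS, seeded at 4000 cells/well, adhered overnight, then medium replaced with medium containing nine concentrations from 0.1 to 100 μM (1:100 dilution of DMSO stocks) or DMSO control, in triplicate, for 96 h. MTT read-out: formazan dissolved in acidified isopropanol, absorbance at 540 nm; viability normalised to DMSO; IC50 from triplicate means.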

The next assay concerns VCaP. Kind of assay: Antiproliferative activity against human VCaP cells assessed as reduction in cell viability after 96 hrs by MTS assay. Type of assay: functional, cell-based. A digest of the protocol: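 VCaP cells in DMEM with 10% FCS, exposed for 96 h in triplicate to nine concentrations from 0.1 to 100 μM or DMSO. Because adherence is poor, only half the medium was exchanged for medium carrying compound at a 1:50 dilution. Viability by MTS, absorbance at 490 nm after 1 and 2 h, normalised to DMSO; IC50 from triplicate means.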

Assay [2] deals with T1, Androgen receptor (Homo sapiens) (UniProt P10275).
T1 sequence (whole entry): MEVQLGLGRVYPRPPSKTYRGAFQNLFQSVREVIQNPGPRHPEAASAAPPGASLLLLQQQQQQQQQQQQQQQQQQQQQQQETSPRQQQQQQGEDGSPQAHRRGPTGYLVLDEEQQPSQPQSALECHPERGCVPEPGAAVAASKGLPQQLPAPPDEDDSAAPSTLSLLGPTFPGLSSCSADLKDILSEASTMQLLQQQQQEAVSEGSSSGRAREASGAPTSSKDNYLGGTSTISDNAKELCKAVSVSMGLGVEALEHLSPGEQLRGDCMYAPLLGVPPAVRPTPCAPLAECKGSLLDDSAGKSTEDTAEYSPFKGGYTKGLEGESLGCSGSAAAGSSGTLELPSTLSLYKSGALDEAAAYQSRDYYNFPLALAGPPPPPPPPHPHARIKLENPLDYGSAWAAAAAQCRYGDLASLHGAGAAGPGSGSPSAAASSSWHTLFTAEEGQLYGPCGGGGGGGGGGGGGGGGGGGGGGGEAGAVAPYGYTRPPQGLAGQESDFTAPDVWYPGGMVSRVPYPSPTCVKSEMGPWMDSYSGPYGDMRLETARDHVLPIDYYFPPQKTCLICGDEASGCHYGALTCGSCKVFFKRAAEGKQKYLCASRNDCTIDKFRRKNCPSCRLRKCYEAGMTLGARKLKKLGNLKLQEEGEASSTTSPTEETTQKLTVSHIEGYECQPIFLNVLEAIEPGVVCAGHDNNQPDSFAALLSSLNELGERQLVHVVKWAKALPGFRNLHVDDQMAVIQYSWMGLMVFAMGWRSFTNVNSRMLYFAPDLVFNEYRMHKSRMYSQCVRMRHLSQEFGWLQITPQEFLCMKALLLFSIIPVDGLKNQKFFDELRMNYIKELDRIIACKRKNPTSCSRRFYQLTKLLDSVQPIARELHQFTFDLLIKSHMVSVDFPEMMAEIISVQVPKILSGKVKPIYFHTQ
Kind of assay: Antagonist activity at androgen receptor in human LNCAP cells assessed as reduction in PSA expression after 24 hrs by qPCR analysis. Format: cell-based. An outline of the steps: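 LNCaP cells seeded in 6-well plates in RPMI and allowed 24 h to adhere, then exposed to 5, 10, 50 and 100 μM for 24 h; untreated and DMSO (1:100) wells as negative controls. RNA extracted with TRI-reagent, reverse-transcribed, qPCR run in triplicate for PSA with AR, GAPDH, RPL19 and β-actin as housekeeping genes; relative expression by ΔΔCT.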
On the technique in general: Quantitative PCR measures a nucleic acid by following its amplification.

Assay [3] concerns LNCaP. In words: Potency index, ratio of IC50 for enzalutamide to IC50 for test compound for antiproliferative activity against human LNCAP cells incubated for 96 hrs by MTT assay. Format: functional.
Assay [4] relates to LNCaP. In words: Potency index, ratio of IC50 for bicalutamide to IC50 for test compound for antiproliferative activity against human LNCAP cells incubated for 96 hrs by MTT assay. Type of assay: functional.

One may read the IC50 as the concentration that gives 50% inhibition. As for `CC(CSc1cc(C(F)(F)F)cc(C(F)(F)F)c1)C(=O)Nc1ccc([N+](=O)[O-])cc1C(F)(F)F` (racemic), in the assay on LNCaP [1], the half-inhibitory concentration (IC50) is 43.7 µM.

`CC(CSc1ccc(C(F)(F)F)cc1)C(=O)Nc1ccc([N+](=O)[O-])c(C(F)(F)F)c1` (racemic): in the assay on LNCaP [1], the concentration for half-maximal inhibition (IC50) was found to be 4.41 µM. The same measure, in the same setting: the figure for `CC(CS(=O)(=O)c1cc(C(F)(F)F)cc(C(F)(F)F)c1)C(=O)Nc1ccc(C#N)cc1C(F)(F)F` (racemic) is 9.56 µM; for `CC(CSc1cc(C(F)(F)F)cc(C(F)(F)F)c1)C(=O)Nc1ccc(C#N)cc1C(F)(F)F` (racemic) it is 4.57 µM.

With `CC(CSc1ccc(C(F)(F)F)cc1)C(=O)Nc1ccc([N+](=O)[O-])cc1C(F)(F)F` (racemic), the concentration for half-maximal inhibition (IC50) with LNCaP [1] was 54.3 µM. Still for that read-out and setting: then `CC(CS(=O)(=O)c1ccc(C(F)(F)F)cc1)C(=O)Nc1ccc([N+](=O)[O-])c(C(F)(F)F)c1` (racemic), with 3.31 µM; and `CC(CSc1cccc(OC(F)(F)F)c1)C(=O)Nc1ccc(C#N)c(C(F)(F)F)c1` (racemic), with 115 µM. Regarding `CC(CS(=O)(=O)c1ccc(F)cc1)C(=O)Nc1ccc([N+](=O)[O-])c(C(F)(F)F)c1` (racemic), the IC50 in the assay on PC-3 came to 112 µM; in the assay with VCaP, 8.21 µM; in the assay with LNCaP [1] it was 2.67 µM. The inhibition result in assay [2] is “Dose-dependent effect”. Turning to `CC(CS(=O)(=O)c1cc(C(F)(F)F)cc(C(F)(F)F)c1)C(=O)Nc1ccc([N+](=O)[O-])cc1C(F)(F)F` (racemic), the IC50 in the assay with LNCaP [1] came to 3.08 µM. On to `CC(CSc1cc(C(F)(F)F)cc(C(F)(F)F)c1)(Sc1cc(C(F)(F)F)cc(C(F)(F)F)c1)C(=O)Nc1ccc([N+](=O)[O-])cc1C(F)(F)F` (racemic), for which the half-maximal inhibitory concentration (IC50) in the assay with PC-3 worked out at 0.91 µM; with VCaP, 0.18 µM; in the assay on LNCaP [1], 0.43 µM. Moreover, the “Ratio IC50” value with LNCaP [3] is on record as above 3; in the assay with LNCaP [4], above 40. For the same compound, the inhibition result in assay [2] is “Dose-dependent effect”. `CC(CS(=O)(=O)c1ccc(F)cc1)C(=O)Nc1ccc([N+](=O)[O-])cc1C(F)(F)F` (racemic): the concentration for half-maximal inhibition (IC50) with LNCaP [1] turned out to be 4.05 µM. The same measure, in the same setting: the figure for `CC(CS(=O)(=O)c1ccc(C(F)(F)F)cc1)C(=O)Nc1ccc(C#N)c(C(F)(F)F)c1` (racemic) is 58 µM. `CC(CSc1ccc(C(F)(F)F)cc1)(Sc1ccc(C(F)(F)F)cc1)C(=O)Nc1ccc(C#N)c(C(F)(F)F)c1` (racemic): the half-inhibitory concentration (IC50) in the assay on PC-3 was found to be 5.45 µM; in the assay with VCaP it was 0.13 µM; with LNCaP [1] it was 1.68 µM. Besides, the inhibition entry in assay [2] is “Dose-dependent effect”. For the compound `CC(CSc1ccc(F)cc1)C(=O)Nc1ccc(C#N)c(C(F)(F)F)c1` (racemic), in the assay on LNCaP [1], the half-maximal inhibitory concentration (IC50) came to 8.69 µM. The same measure, in the same setting: then `CC(CS(=O)(=O)c1ccc(F)cc1)C(=O)Nc1ccc(C#N)c(C(F)(F)F)c1` (racemic), with 115 µM. As for `CC(CS(=O)(=O)c1cc(C(F)(F)F)cc(C(F)(F)F)c1)C(=O)Nc1ccc(C#N)c(C(F)(F)F)c1` (racemic), the IC50 in the assay with LNCaP [1] is 6.16 µM. On the same count and under the same terms, then `CC(CS(=O)(=O)c1ccc(C(F)(F)F)cc1)C(=O)Nc1ccc([N+](=O)[O-])cc1C(F)(F)F` (racemic), with 26.3 µM.

On to `CC(CSc1ccc(F)cc1)C(=O)Nc1ccc([N+](=O)[O-])c(C(F)(F)F)c1` (racemic), for which the IC50 with LNCaP [1] amounted to 27.2 µM.

For the compound `CC(CS(=O)(=O)c1cccc(OC(F)(F)F)c1)C(=O)Nc1ccc(C#N)c(C(F)(F)F)c1` (racemic), in the assay on LNCaP [1], the IC50 was 13.2 µM. On the same count and under the same terms, then `CC(CS(=O)(=O)c1cc(C(F)(F)F)cc(C(F)(F)F)c1)C(=O)Nc1ccc([N+](=O)[O-])c(C(F)(F)F)c1` (racemic), with 12.2 µM.

As to `CC(CSc1ccc(F)cc1)C(=O)Nc1ccc([N+](=O)[O-])cc1C(F)(F)F` (racemic), the 50% inhibitory concentration (IC50) in the assay with LNCaP [1] stood at 43.2 µM. Consider `CC(CS(=O)(=O)c1ccc(C(F)(F)F)cc1)C(=O)Nc1ccc(C#N)cc1C(F)(F)F` (racemic), for which the IC50 in the assay on LNCaP [1] stood at 28.8 µM. `C[C@](O)(CS(=O)(=O)c1ccc(F)cc1)C(=O)Nc1ccc(C#N)c(C(F)(F)F)c1` [(R)-BICALUTAMIDE]: the IC50 in the assay with PC-3 amounted to 92.6 µM; in the assay on VCaP it was 5.96 µM; with LNCaP [1], 20.4 µM. For `CNC(=O)c1ccc(N2C(=S)N(c3ccc(C#N)c(C(F)(F)F)c3)C(=O)C2(C)C)cc1F` [ENZALUTAMIDE], in that order: 15.1 µM, 3.66 µM and 1.31 µM.
